Assays:
Cathepsin B [1] = molecular target: T1, Cathepsin B (Homo sapiens, UniProt P07858); test: Compound is evaluated for inhibition kinetic constant (kobs/[I], 1/M.s) for cathepsin B
Procedure, shortened: (§1)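 Cathepsin B, ~5-10 nM, added to 50 mM phosphate pH 6.0, 2.5 mM EDTA, 2.5 mM DTT, 50 μM Z-Arg-Arg-AMC (Km 190 μM), DMF <1%, 25 °C. Fluorescence ex 380/em 450 nm over 5 min. kobs by first-order fit at ≥6 inhibitor concentrations; kirr and Ki app from saturation fit, Ki = Ki app/(1+[S]/Km); kirr/Ki also from 1/kobs vs 1/[I]; duplicates.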

Cathepsin S [2] = molecular target: T2, Cathepsin S (Homo sapiens, UniProt P25774); test: Compound is evaluated for inhibition kinetic constant (kobs/[I], 1/M.1/s) for cathepsin S
Procedure, shortened: (§2)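 Fluorescence ex 380/em 450 nm, 5 min or to ≤1% activity. kobs from first-order fits, ≥6 inhibitor levels near Ki, fit to saturation equation; Ki corrected by 1+[S]/Km; duplicates.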
Target sequence in this assay (P25774 115-331 limits assumed): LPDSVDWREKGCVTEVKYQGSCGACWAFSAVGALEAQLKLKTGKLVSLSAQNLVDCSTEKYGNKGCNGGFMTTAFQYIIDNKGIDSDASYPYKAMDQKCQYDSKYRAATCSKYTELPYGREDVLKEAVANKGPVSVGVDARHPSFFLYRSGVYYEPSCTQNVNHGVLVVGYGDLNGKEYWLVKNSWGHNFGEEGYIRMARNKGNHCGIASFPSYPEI

[3] = molecular target: Cruzipain (Trypanosoma cruzi) (UniProt P25779); test: Compound is evaluated for inhibition kinetic constant (kobs/[I], 1/M.1/s) for Cruzaine
Procedure, shortened: (§3)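 Enzyme (~1-5 nM) starts the reaction with substrate and inhibitor present. Fluorescence ex 380/em 450 nm for 5 min. kobs from first-order fits at ≥6 inhibitor concentrations; Ki app corrected by 1+[S]/Km; second-order constant from 1/kobs vs 1/[I] slope; duplicates.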

[4] = molecular target: T3, Calpain-1 catalytic subunit (Homo sapiens) (UniProt P07384); test: Compound is evaluated for inhibition kinetic constant (kobs/[I], 1/M.1/s) for calpain 1
T3 sequence (whole entry): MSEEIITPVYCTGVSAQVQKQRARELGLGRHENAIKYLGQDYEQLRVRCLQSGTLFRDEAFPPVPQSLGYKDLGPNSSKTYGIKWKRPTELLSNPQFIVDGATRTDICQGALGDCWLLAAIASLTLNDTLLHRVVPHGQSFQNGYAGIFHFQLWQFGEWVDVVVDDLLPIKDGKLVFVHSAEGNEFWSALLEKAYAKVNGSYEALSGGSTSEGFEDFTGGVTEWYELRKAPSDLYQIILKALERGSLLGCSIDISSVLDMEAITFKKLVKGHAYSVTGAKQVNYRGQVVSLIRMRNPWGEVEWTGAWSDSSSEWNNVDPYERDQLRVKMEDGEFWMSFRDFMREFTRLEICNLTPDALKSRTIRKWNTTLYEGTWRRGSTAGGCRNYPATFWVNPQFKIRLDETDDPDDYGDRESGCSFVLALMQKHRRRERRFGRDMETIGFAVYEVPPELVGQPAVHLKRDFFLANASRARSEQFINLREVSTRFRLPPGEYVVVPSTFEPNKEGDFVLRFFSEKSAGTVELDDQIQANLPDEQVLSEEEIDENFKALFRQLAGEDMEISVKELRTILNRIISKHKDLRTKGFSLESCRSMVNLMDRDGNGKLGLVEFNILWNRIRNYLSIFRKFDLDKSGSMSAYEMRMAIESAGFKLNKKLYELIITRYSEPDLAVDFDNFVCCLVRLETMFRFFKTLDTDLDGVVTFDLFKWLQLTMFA
Procedure, shortened: (§4)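 Enzyme ~20 nM is added last to substrate plus inhibitor at 25 °C. Fluorescence ex 380/em 450 nm for 5 min or until ≤1% activity. Progress curves fit first-order to kobs; reported as kobs/[I]; duplicate runs.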

[5] = molecular target: T4, Cathepsin K (Homo sapiens) (UniProt P43235); test: Compound is evaluated for inhibition kinetic constant (kobs/[I], 1/M.1/s) for cathepsin O2
T4 sequence (whole entry): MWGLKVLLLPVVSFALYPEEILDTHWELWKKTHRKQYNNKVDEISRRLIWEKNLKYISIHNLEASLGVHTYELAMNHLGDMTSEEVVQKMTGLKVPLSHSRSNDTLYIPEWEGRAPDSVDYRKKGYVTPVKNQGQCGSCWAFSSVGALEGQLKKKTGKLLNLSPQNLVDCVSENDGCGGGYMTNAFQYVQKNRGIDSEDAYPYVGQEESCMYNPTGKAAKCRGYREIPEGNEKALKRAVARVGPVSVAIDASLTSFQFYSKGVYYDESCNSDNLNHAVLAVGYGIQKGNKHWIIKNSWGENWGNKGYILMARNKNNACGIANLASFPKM
Procedure, shortened: (§5)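 Read at ex 380/em 450 nm for 5 min. Progress curves fit first-order for kobs at ≥6 inhibitor concentrations; kinact and Ki app from saturation fit, Ki corrected for substrate; ratio also from double-reciprocal slope; duplicates.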

Procathepsin L [6] = molecular target: T5, Procathepsin L (Homo sapiens, UniProt P07711); test: Compound is evaluated for inhibition kinetic constant (kobs/[I], 1/M.1/s) for cathepsin L
Procedure, shortened: (§6)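 Fluorescence increase (ex 380, em 450 nm) followed 5 min or to ≤1% activity. kobs by first-order fit at ≥6 inhibitor levels near Ki, fit to saturation equation; Ki = Ki app/(1+[S]/Km); duplicates.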
Target sequence in this assay (P07711 114-333 limits assumed): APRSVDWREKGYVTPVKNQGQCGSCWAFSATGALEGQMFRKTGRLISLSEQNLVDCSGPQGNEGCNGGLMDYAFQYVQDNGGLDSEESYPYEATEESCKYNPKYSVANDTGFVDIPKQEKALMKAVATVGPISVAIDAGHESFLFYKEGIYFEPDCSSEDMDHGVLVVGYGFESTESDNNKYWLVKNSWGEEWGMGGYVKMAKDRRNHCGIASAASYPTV

Procathepsin L [7] = molecular target: T5, Procathepsin L; test: Compound is evaluated for inhibition kinetic constant Kinact for the cathepsin L; procedure, shortened: as §6
Target sequence in this assay (P07711 114-333 limits assumed): as above

Cathepsin B [8] = molecular target: T1, Cathepsin B; test: Ratio of inhibition kinetic constants kirr and Ki against Cathepsin B; procedure, shortened: as §1
Cathepsin K = molecular target: T6, Cathepsin K (Homo sapiens, UniProt P43235); test: Compound is evaluated for inhibitory potency against cathepsin O2; procedure, shortened: as §5
T6 sequence (P43235 whole entry): T4 sequence (whole entry)

[9] = molecular target: Cruzipain (Trypanosoma cruzi) (UniProt P25779); test: Ratio of inhibition kinetic constants kinact and Ki against Cruzaine; procedure, shortened: as §3
Procathepsin L [10] = molecular target: T5, Procathepsin L; test: Compound is evaluated for inhibitory potency against cathepsin L; procedure, shortened: as §6
Target sequence in this assay (P07711 whole entry): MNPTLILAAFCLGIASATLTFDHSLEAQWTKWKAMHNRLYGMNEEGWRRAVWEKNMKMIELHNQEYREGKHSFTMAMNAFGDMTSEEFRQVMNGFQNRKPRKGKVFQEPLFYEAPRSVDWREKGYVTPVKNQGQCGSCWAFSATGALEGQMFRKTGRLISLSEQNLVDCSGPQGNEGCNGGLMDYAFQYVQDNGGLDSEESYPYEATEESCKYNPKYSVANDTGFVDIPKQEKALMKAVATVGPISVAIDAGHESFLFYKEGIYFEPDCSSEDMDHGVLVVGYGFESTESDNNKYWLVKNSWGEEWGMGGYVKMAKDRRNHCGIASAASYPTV

[11] = molecular target: T4, Cathepsin K (Homo sapiens); test: Ratio of inhibition kinetic constants kinact and Ki against Cathepsin O2; procedure, shortened: as §5
[12] = molecular target: T4, Cathepsin K (Homo sapiens); test: Compound is evaluated for inhibition kinetic constant Kinact for the cathepsin O2; procedure, shortened: as §5
Cathepsin S [13] = molecular target: T2, Cathepsin S; test: Ratio of inhibition kinetic constants kinact and Ki against Cathepsin S; procedure, shortened: as §2
Target sequence in this assay (P25774 115-331 limits assumed): as the sequence (P25774 115-331 limits assumed) above

Cathepsin B [14] = molecular target: T1, Cathepsin B; test: Compound is evaluated for inhibition kinetic constant Kirr for the cathepsin B; procedure, shortened: as §1
Cathepsin S [15] = molecular target: T2, Cathepsin S; test: Compound is evaluated for inhibition kinetic constant Kinact for the cathepsin S; procedure, shortened: as §2
Target sequence in this assay (P25774 115-331 limits assumed): as above

Procathepsin L [16] = molecular target: T5, Procathepsin L; test: Ratio of inhibition kinetic constants kinact and Ki against Cathepsin L; procedure, shortened: as §6
Target sequence in this assay (P07711 114-333 limits assumed): as the sequence (P07711 114-333 limits assumed) above

Cathepsin S [17] = molecular target: T2, Cathepsin S; test: Compound is evaluated for inhibitory potency against cathepsin S; procedure, shortened: as §2
Target sequence in this assay (P25774 whole entry): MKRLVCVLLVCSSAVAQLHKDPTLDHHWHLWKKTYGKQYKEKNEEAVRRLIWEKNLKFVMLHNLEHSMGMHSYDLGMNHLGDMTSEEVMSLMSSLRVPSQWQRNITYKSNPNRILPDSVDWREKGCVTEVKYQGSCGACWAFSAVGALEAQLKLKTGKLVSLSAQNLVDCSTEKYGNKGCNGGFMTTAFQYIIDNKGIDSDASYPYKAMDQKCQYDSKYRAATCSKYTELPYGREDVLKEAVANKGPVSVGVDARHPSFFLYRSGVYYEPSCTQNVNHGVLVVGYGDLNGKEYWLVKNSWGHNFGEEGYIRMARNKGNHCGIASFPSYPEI

Cathepsin B [18] = molecular target: T1, Cathepsin B; test: Compound is evaluated for inhibitory potency against cathepsin B; procedure, shortened: as §1
Cruzipain = Cruzipain (Trypanosoma cruzi, UniProt P25779); test: Compound is evaluated for inhibitory potency against Cruzaine; procedure, shortened: as §3
[19] = molecular target: Cruzipain (Trypanosoma cruzi) (UniProt P25779); test: Compound is evaluated for inhibition kinetic constant Kinact for the Cruzaine; procedure, shortened: as §3
[20] = molecular target: T7, Calpain-2 catalytic subunit (Homo sapiens) (UniProt P17655); test: Compound is evaluated for inhibition kinetic constant (kobs/[I], 1/M.1/s) for Calpain 2; procedure, shortened: as §4
T7 sequence (whole entry): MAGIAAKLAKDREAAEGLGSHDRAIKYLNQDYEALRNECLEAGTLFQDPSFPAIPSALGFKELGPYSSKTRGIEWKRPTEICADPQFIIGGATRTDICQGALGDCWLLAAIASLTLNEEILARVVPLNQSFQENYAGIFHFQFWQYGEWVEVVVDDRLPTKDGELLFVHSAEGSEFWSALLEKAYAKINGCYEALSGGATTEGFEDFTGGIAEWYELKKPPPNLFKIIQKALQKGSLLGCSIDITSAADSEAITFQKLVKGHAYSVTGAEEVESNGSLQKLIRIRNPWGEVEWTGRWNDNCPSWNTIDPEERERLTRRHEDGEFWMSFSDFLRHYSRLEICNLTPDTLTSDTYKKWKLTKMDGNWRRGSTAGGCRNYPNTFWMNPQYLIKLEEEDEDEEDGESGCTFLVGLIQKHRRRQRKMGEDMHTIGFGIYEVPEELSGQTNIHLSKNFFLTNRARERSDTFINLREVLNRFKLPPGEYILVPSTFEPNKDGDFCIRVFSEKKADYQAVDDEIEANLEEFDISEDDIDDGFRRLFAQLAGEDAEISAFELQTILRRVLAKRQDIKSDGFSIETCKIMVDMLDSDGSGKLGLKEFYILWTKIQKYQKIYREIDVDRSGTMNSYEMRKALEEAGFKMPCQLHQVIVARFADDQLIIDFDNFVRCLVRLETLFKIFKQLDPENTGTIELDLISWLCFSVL

Cathepsin B [21] = molecular target: T1, Cathepsin B; test: Compound is evaluated for inhibition kinetic constant Ki for the cathepsin B; procedure, shortened: as §1

Sequence of Cruzipain (Trypanosoma cruzi) (P25779 123-467 limits assumed): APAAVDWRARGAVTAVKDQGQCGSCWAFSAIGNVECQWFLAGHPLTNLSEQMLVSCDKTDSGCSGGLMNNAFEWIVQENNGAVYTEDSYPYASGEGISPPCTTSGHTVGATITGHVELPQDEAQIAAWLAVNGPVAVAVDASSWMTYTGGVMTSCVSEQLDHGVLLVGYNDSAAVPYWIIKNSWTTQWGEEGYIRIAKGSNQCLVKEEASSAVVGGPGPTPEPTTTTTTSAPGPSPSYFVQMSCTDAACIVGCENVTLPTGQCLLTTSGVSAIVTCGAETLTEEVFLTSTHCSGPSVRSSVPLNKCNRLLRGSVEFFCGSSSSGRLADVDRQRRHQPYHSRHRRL
Sequence of Cruzipain (P25779 whole entry): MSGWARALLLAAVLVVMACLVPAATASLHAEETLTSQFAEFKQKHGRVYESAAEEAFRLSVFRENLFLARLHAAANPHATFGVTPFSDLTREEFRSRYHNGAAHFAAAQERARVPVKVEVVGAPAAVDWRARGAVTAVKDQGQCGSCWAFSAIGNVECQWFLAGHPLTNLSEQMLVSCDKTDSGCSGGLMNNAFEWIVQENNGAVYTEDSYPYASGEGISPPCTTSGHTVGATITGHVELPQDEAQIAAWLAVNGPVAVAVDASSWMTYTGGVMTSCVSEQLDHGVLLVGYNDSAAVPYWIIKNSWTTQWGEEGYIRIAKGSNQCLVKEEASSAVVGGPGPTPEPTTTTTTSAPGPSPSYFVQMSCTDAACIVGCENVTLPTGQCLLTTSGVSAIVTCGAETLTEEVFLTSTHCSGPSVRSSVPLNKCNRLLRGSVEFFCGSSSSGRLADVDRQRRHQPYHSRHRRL

| Structure (SMILES) | k obs / 1 (Cathepsin B [1]) [M⁻¹ s⁻¹] | k obs / 1 (Cathepsin S [2]) [M⁻¹ s⁻¹] | k obs / 1 [3] [M⁻¹ s⁻¹] | k obs / 1 [4] [M⁻¹ s⁻¹] | k obs / 1 [5] [M⁻¹ s⁻¹] | k obs / 1 (Procathepsin L [6]) [M⁻¹ s⁻¹] | kirr (Cathepsin B [14]) [s⁻¹] | also measured |
| --- | --- | --- | --- | --- | --- | --- | --- | --- |
| CC(C)C[C@H](NC(=O)OCc1ccccc1)C(=O)N[C@@H](CC(C)C)C(=O)N[C@@H](Cc1ccc(O)cc1)C(=O)/C=C/S(=O)(=O)c1ccccc1 | 730 | 280000 | 45000 | 6400 | 900 |  |  |  |
| O=C(NC(=O)[C@H](Cc1ccc2ccccc2c1)NC(=O)[C@H](CCc1ccccc1)N/C=C/S(=O)(=O)CCc1ccccc1)NN1CCOCC1 | 33000 | 2.9e+07 | 450000 |  |  | 2.24e+06 |  |  |
| CC(C)C[C@H](NC(=O)[C@H](CCc1ccccc1)N/C=C/S(=O)(=O)c1ccccc1)C(=O)NC(=O)NN1CCOCC1 |  |  |  |  |  |  | 0.17 | K inact (Procathepsin L [7]): 0.28 s⁻¹; Ratio (Cathepsin B [8]): 4250; Ki (Cathepsin K): 230 nM; Ratio [9]: 620000; Ki (Procathepsin L [10]): 720 nM; Ratio [11]: 773000; K inact [12]: 0.17 s⁻¹; Ratio (Cathepsin S [13]): 2.63e+07; K inact (Cathepsin S [15]): 0.16 s⁻¹; Ratio (Procathepsin L [16]): 387000; Ki (Cathepsin S [17]): 5.9 nM; Ki (Cathepsin B [18]): 39000 nM; Ki (Cruzipain): 220 nM; K inact [19]: 0.13 s⁻¹ |
| CC(=O)N[C@@H](CC(C)C)C(=O)N[C@@H](CC(C)C)C(=O)N[C@@H](CCS(C)(=O)=O)C(=O)/C=C/S(=O)(=O)c1ccccc1 | 0 |  | 104000 | 8400 | 22700 | 1.5e+06 |  | k obs / 1 [20]: 24300 M⁻¹ s⁻¹ |
| CS(=O)(=O)/C=C/N[C@@H](CCc1ccccc1)C(=O)N[C@@H](Cc1ccccc1)C(=O)NC(=O)NN1CCOCC1 | 5100 | 1.2e+06 | 22000 |  | 6540 | 8700 |  |  |
| O=C(NC(=O)[C@H](Cc1ccccc1)NC(=O)[C@H](CCc1ccccc1)N/C=C/S(=O)(=O)CCc1ccccc1)NN1CCOCC1 | 29000 | 4.7e+06 | 180000 |  | 28500 | 340000 |  |  |
| CC(C)C[C@H](NC(=O)NN1CCOCC1)C(=O)N[C@@H](CC(C)C)C(=O)N[C@@H](Cc1ccc(O)cc1)C(=O)/C=C/S(=O)(=O)c1ccccc1 |  | 25100 |  | 10800 | 815 | 28700 |  |  |
| NCCCC[C@H](N/C=C/S(=O)(=O)c1ccccc1)C(=O)N[C@@H](Cc1ccccc1)C(=O)NC(=O)NN1CCOCC1 | 11300 | 1.07e+07 | 149000 |  | 83300 | 220000 |  |  |
| O=C(NC(=O)[C@H](Cc1ccccc1)NC(=O)[C@H](CCc1ccccc1)N/C=C/S(=O)(=O)c1ccccc1)NN1CCOCC1 |  |  |  |  |  |  | 0.17 | K inact (Procathepsin L [7]): 0.24 s⁻¹; Ratio (Cathepsin B [8]): 16400; Ki (Cathepsin K): 30500 nM; Ratio [9]: 203000; Ki (Procathepsin L [10]): 1000 nM; Ratio [11]: 10200; K inact [12]: 0.31 s⁻¹; Ratio (Cathepsin S [13]): 7.7e+06; K inact (Cathepsin S [15]): 0.085 s⁻¹; Ratio (Procathepsin L [16]): 224000; Ki (Cathepsin S [17]): 11 nM; Ki (Cathepsin B [18]): 11000 nM; Ki (Cruzipain): 360 nM; K inact [19]: 0.072 s⁻¹ |
| CSCC[C@H](NC(=O)[C@H](CC(C)C)NC(=O)[C@H](CC(C)C)NC(C)=O)C(=O)/C=C/S(=O)(=O)c1ccccc1 | 0 |  | 110000 | 5600 | 25000 | 880000 |  |  |
| CCCC[C@H](NC(=O)[C@H](CC(C)C)NC(=O)[C@H](CC(C)C)NC(C)=O)C(=O)/C=C/S(=O)(=O)c1ccccc1 | 0 |  | 133000 | 6900 |  | 930000 |  | k obs / 1 [20]: 7600 M⁻¹ s⁻¹ |
| O=C(NC(=O)[C@H](Cc1ccc2ccccc2c1)NC(=O)[C@H](CCc1ccccc1)N/C=C/S(=O)(=O)c1ccc2ccccc2c1)NN1CCOCC1 |  |  |  |  |  |  | 0.061 | K inact (Procathepsin L [7]): 0.14 s⁻¹; Ratio [9]: 1.04e+06; Ki (Procathepsin L [10]): 18 nM; K inact (Cathepsin S [15]): 0.1 s⁻¹; Ki (Cathepsin S [17]): 1.8 nM; Ki (Cathepsin B [18]): 150 nM; Ki (Cruzipain): 48 nM; K inact [19]: 0.046 s⁻¹ |
| O=C(NC(=O)[C@H](Cc1cc(I)c(O)c(I)c1)NC(=O)[C@H](CCc1ccccc1)N/C=C/S(=O)(=O)c1ccccc1)NN1CCOCC1 |  |  |  |  |  |  | 0.36 | Ratio (Cathepsin B [8]): 1.08e+06; Ki (Cathepsin B [21]): 340 nM |

Source: ChEMBL document CHEMBL1128689, “Vinyl sulfones as mechanism-based cysteine protease inhibitors” (J Med Chem, 1995)
